The source made the active and inactive calls. No cut-off for these calls is given here.
Tests used:
[1] = tested on: Mast/stem cell growth factor receptor Kit (Homo sapiens), P10721 [UNDEFINED MUTATION]; experiment: Inhibition of c-KIT 560 to 578 deletion/T670I double mutant in human GISTT1 cells assessed as reduction in AKT phosphorylation at S473 residue at 0.1 uM to 3 uM after 1 hr by Western blot analysis; format: cell-based
How it was run: (§1)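 Serial compound dilutions applied for 1 h to GIST-T1, GIST-T1-T670I (CRISPR/Cas9 T670I knock-in, clone confirmed by Sanger sequencing) or GIST-5R cells in DMEM with 10% FBS. Cells then lysed and phospho-proteins detected by standard Western blotting.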

[2] = target: Platelet-derived growth factor receptor beta (Homo sapiens, UniProt P09619); experiment: Binding affinity to wild-type human partial length PDGFRB (V582 to Y1009 residues) expressed in bacterial expression system assessed as enzyme remaining activity at 1 uM by Kinomescan assay relative to control
How it was run: (§2)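 KINOMEscan competition binding panel of 468 kinases and mutants, compound at 1 μM; binding reported as percent of control.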

[3] = tested on: Mast/stem cell growth factor receptor Kit (Homo sapiens), P10721 [V559A]; experiment: Inhibition of TEL fused c-KIT V559A mutant (unknown origin) transfected in mouse BAF3 cells assessed as growth inhibition after 72 hrs by CCK8 assay; format: cell-based
How it was run: (§3)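 Tel-c-KIT-transformed BaF3 lines (IL-3 independent) kept in RPMI 1640 with 10% FBS, 2% L-glutamine and pen/strep. Cells at 1.5 to 5 × 10^4 cells/mL mixed with graded compound and incubated 72 h at 37 °C, 5% CO2. Viability by CCK-8 absorbance at 450 nm, normalized to DMSO. GI50 from dose–response fit.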

[4] = target: Platelet-derived growth factor receptor alpha (Homo sapiens, UniProt P16234); experiment: Binding affinity to wild-type human partial length PDGFRA (V575 to D1002 residues) expressed in mammalian expression system assessed as enzyme remaining activity at 1 uM by Kinomescan assay relative to control
[5] = tested on: Mast/stem cell growth factor receptor Kit (Homo sapiens), P10721 [V559D]; experiment: Binding affinity to human partial length c-KIT V559D mutant (Y545 to D952 residues) expressed in bacterial expression system assessed as enzyme remaining activity at 1 uM by Kinomescan method relative to control
How it was run: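 KINOMEscan binding profile (DiscoverX) run at 1 μM against a panel of 468 kinases and mutants. Read-out is percent of control (%Ctrl) remaining bound.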

[6] = AUC (0 to infinity) in mouse at 10 mg/kg, po measured after 5 to 720 mins by LC-tandem mass spectrometry analysis; format: ADME, organism-based; parameters: dose 10 mg/kg, route oral, time infinity; conditions: in vivo
How it was run: (§4)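 Mice dosed 1 mg/kg i.v. or 10 mg/kg p.o.; plasma drug levels by LC-MS/MS, parameters by noncompartmental analysis; values not from triplicate testing.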

[7] = Apparent volume of distribution in Sprague-Dawley rat at 1 mg/kg, iv measured after 2 to 720 mins by LC-tandem mass spectrometry analysis; format: ADME, organism-based; conditions: in vivo, read-out: Vz
How it was run: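 Male Sprague-Dawley rats (190-210 g), fasted 12 h, randomized into two groups: 1 mg/kg i.v. or 10 mg/kg p.o., both formulated in 10% DMSO/90% of 5% glucose water. Blood sampled at 2-720 min (i.v.) or 5-720 min (p.o.). Plasma protein-precipitated with methanol, caffeine internal standard, LC-MS/MS. Noncompartmental analysis; triplicate, ±SD.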

[8] = target: Macrophage colony-stimulating factor 1 receptor (Homo sapiens, UniProt P07333); experiment: Inhibition of wild-type human partial length CSF1R (I564 to S939 residues) expressed in bacterial expression system after 1 hr by Z-LYTE assay
[9] = Apparent clearance in mouse at 1 mg/kg, iv measured after 2 to 720 mins by LC-tandem mass spectrometry analysis; format: ADME, organism-based; conditions: in vivo, read-out: CL(app) (converted); how it was run: as §4
[10] = MRT (0 to infinity) in mouse at 1 mg/kg, iv measured after 2 to 720 mins by LC-tandem mass spectrometry analysis; format: ADME, organism-based; conditions: in vivo
[11] = target: T1, Mast/stem cell growth factor receptor Kit (Homo sapiens, UniProt P10721, T670I); experiment: Inhibition of TEL fused wild type c-KIT T670I mutant (unknown origin) transfected in mouse BaF3 cells assessed as reduction in phosphorylation at Y703 residue after 2 hrs by Western blot analysis; format: cell-based
[12] = tested on: Mast/stem cell growth factor receptor Kit (Homo sapiens), P10721 [UNDEFINED MUTATION]; experiment: Inhibition of c-KIT 560 to 578 deletion/T670I double mutant in human GIST5R cells assessed as reduction in ERK phosphorylation at T202/Y204 residue at 0.1 uM to 3 uM after 1 hr by Western blot analysis; format: cell-based; how it was run: as §1
Mus musculus = experiment: Inhibition of c-KIT phosphorylation at Y703 residue in tumor of human GIST5R cells xenografted in nude mouse at 100 mg/kg, po administered as single dose and measured at 2 hrs; format: functional, organism-based
How it was run: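 Female nu/nu mice bearing subcutaneous GIST-5R xenografts (cells in Matrigel, right flank) given one oral gavage dose of 100 mg/kg in HKI suspension (0.5% methocellulose/0.4% Tween80 in ddH2O). Tumors collected over a 2 h time course; p-c-KIT, p-ERK and p-AKT assessed by Western blot; plasma drug levels monitored in parallel.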

[13] = AUC (0 to t) in mouse at 1 mg/kg, iv measured after 2 to 720 mins by LC-tandem mass spectrometry analysis; format: ADME, organism-based; conditions: in vivo; how it was run: as §4
[14] = Antitumor activity against human GIST5R cells xenografted in nude mouse assessed as tumor weight at 50 mg/kg, po administered […] via gavage for 28 days (reference value: 0.59g); format: functional
How it was run: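 Female nu/nu mice (5 weeks old) given subcutaneous right-flank GIST-5R cells in Matrigel. Dosing began at tumors of 200-400 mm3; randomized, 4 mice per group. Daily oral dosing (QD) at 25, 50 or 100 mg/kg in 0.5% methylcellulose/0.4% Tween80, or vehicle alone, for 28 days. Body weight and tumor volume, (W²×L)/2, measured daily; mean±SEM.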

[15] = target: T1, Mast/stem cell growth factor receptor Kit; experiment: Inhibition of TEL fused wild type c-KIT T670I mutant (unknown origin) transfected in mouse BaF3 cells assessed as reduction in phosphorylation at Y823 residue after 2 hrs by Western blot analysis; format: cell-based
[16] = tested on: Mast/stem cell growth factor receptor Kit (Homo sapiens), P10721 [UNDEFINED MUTATION]; experiment: Inhibition of c-KIT 560 to 578 deletion mutant in human GISTT1 cells assessed as reduction in AKT phosphorylation at S473 residue at 0.1 uM to 3 uM after 1 hr by Western blot analysis; format: cell-based; how it was run: as §1
[17] = tested on: Mast/stem cell growth factor receptor Kit (Homo sapiens), P10721 [V559D,T670I]; experiment: Inhibition of TEL fused c-KIT T670I/V559D double mutant (unknown origin) transfected in mouse BAF3 cells assessed as growth inhibition after 72 hrs by CCK8 assay; format: cell-based; how it was run: as §3
[18] = target: Mast/stem cell growth factor receptor Kit (Homo sapiens, UniProt P10721); experiment: Inhibition of wild type c-KIT phosphorylation at Y703 residue in human COLO320DM cells after 2 hrs by Western blot analysis; format: cell-based
[19] = target: Serine/threonine-protein kinase PAK 2 (Homo sapiens, UniProt Q13177); experiment: Binding affinity to wild-type human partial length PAK2 (P151 to R525 residues) expressed in bacterial expression system assessed as enzyme remaining activity at 1 uM by Kinomescan assay relative to control; how it was run: as §2
Serine/threonine-protein kinase PAK 2, sequence (Q13177 whole entry, the tested form may be a part): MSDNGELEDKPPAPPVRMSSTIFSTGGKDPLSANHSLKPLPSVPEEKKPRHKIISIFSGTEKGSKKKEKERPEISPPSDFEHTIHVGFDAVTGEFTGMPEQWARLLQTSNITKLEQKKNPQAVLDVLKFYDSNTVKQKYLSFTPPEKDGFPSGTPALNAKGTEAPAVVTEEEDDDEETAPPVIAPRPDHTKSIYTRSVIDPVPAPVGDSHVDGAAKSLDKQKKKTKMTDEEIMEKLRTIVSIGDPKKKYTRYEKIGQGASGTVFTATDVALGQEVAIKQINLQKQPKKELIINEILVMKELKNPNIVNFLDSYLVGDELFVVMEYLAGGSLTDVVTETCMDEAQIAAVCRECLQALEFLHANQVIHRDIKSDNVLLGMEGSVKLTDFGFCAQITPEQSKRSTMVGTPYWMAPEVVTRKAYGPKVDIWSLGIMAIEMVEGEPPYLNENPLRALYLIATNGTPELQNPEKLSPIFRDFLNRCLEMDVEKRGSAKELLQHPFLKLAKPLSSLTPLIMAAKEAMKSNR

Mast/stem cell growth factor receptor Kit (Homo sapiens), P10721 [UNDEFINED MUTATION], sequence (P10721 whole entry, looked up, stated change not applied, the tested form may be a part): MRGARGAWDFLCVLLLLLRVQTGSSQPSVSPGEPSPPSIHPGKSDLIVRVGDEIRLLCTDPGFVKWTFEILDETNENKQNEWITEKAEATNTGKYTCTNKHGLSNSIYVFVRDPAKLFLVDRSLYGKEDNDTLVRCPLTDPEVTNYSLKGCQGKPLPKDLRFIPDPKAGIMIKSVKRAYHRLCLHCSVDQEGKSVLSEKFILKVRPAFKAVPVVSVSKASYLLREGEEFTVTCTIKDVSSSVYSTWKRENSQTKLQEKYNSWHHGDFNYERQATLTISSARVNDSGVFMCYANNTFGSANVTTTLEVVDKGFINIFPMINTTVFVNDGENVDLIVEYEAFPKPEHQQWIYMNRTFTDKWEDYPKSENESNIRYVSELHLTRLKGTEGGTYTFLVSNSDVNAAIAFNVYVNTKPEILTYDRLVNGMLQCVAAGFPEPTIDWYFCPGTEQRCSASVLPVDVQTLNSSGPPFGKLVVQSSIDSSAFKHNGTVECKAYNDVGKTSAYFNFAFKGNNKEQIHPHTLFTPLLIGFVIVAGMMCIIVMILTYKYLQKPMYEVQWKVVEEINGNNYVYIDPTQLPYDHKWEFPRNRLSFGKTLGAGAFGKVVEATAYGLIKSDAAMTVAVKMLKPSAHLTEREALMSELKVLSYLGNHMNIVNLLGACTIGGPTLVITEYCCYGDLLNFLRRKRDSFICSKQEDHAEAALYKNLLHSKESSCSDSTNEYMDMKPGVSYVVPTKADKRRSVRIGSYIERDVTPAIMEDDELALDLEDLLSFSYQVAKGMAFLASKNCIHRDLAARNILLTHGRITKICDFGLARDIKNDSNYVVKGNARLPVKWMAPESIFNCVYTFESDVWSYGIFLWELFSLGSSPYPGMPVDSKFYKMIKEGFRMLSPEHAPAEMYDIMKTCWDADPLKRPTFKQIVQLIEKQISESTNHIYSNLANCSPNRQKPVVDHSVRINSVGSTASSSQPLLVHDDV
T1 sequence (P10721 26-976 T670I limits assumed): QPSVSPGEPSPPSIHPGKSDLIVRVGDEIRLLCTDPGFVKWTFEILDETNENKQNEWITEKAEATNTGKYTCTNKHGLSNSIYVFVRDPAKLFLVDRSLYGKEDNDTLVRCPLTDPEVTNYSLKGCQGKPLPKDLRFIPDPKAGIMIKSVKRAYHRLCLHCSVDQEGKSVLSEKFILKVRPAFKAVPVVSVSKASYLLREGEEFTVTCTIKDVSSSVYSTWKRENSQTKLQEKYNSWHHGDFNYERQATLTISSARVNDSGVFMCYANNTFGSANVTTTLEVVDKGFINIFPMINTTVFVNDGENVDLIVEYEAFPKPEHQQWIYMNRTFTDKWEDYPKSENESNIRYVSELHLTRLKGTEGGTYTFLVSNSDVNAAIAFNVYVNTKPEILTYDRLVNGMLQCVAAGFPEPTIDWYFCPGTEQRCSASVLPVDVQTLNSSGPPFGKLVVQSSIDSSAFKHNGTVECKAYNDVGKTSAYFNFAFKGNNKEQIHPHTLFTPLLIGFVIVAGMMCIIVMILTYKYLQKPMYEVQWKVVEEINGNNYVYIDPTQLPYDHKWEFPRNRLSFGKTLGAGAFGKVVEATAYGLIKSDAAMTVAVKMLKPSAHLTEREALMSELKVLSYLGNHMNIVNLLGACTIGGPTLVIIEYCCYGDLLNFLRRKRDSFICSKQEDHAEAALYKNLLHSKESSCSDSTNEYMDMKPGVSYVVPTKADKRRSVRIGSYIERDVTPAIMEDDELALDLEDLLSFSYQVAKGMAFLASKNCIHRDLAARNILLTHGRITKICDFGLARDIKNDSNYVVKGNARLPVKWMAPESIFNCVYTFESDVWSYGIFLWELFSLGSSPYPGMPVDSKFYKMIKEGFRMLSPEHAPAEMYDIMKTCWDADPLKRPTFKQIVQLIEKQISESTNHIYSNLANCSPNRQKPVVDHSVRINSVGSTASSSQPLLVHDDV
Platelet-derived growth factor receptor beta, sequence (P09619 whole entry, the tested form may be a part): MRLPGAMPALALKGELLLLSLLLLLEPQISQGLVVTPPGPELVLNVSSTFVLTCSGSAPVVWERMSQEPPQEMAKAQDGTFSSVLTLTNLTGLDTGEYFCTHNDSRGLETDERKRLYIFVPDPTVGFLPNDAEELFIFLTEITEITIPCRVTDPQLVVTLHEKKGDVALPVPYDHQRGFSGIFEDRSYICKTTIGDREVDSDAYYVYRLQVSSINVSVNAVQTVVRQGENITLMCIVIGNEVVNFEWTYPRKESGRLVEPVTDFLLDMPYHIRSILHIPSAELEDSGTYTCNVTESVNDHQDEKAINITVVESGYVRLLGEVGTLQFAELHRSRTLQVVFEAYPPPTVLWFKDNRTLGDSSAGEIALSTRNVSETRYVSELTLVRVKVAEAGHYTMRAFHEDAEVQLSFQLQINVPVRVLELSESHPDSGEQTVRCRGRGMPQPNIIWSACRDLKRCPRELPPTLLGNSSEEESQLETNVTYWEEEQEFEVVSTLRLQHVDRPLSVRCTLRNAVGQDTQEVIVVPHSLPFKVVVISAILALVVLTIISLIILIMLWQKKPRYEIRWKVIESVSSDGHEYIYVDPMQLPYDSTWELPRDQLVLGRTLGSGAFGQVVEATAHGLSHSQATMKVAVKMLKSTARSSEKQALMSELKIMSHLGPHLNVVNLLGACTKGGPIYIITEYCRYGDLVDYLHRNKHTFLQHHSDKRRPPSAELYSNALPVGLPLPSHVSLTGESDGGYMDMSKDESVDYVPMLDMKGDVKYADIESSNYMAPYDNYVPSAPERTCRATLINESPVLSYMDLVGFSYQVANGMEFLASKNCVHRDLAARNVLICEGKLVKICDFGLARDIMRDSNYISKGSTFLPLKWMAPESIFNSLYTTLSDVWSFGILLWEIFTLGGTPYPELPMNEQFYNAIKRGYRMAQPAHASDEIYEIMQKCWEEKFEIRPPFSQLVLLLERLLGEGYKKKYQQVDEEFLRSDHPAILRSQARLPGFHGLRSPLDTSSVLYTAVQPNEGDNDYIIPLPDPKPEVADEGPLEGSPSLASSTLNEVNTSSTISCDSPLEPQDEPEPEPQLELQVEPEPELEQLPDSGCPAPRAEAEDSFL
Macrophage colony-stimulating factor 1 receptor, sequence (P07333 whole entry, the tested form may be a part): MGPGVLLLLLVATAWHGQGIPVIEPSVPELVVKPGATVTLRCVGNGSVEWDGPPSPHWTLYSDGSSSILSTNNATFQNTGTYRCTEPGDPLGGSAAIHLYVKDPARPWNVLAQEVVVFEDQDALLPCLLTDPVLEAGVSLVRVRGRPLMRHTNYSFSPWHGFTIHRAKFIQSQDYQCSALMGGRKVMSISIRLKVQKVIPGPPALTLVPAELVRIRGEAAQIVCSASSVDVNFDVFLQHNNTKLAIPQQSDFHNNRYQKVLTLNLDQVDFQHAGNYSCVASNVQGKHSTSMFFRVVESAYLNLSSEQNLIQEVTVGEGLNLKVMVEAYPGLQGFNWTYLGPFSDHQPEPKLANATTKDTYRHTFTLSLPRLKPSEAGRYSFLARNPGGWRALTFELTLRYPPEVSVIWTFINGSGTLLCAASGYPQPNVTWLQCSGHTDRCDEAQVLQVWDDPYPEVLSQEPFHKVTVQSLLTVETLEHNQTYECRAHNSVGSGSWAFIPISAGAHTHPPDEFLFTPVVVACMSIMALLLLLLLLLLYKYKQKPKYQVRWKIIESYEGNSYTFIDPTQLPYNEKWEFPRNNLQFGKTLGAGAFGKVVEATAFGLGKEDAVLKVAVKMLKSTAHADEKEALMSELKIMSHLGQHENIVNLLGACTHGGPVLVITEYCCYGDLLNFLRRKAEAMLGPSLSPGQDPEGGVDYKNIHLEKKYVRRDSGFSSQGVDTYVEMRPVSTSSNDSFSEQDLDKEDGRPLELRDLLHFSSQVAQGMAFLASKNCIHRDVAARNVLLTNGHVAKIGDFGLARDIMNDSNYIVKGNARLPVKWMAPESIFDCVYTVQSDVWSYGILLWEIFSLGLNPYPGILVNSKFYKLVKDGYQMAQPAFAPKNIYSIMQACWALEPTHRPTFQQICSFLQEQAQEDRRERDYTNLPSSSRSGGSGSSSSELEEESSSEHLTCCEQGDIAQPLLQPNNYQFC

O=C(CC(=O)Nc1ccc2c(/C=C/c3ccccn3)n[nH]c2c1)Nc1cccc(F)c1
inhibition [1]: Active
Activity [2]: 0%
GI50 [3]: 31 nM
Activity [4]: 3.4%
Activity [5]: < 1%
AUC(0-inf) [6]: 1480 ng·h/mL
Vd [7]: 49.3 L/kg
IC50 [8]: 14.2 to 14.3 nM
clearance [9]: 18.3 mL/min/kg
MRT inf [10]: 24 min
EC50 [11]: 77 nM
inhibition [12]: Active
inhibition (Mus musculus): Active
AUC(0-t) [13]: 898 ng·h/mL
Activity [14]: 0.25 g
EC50 [15]: 34 nM
inhibition [16]: Active
GI50 [17]: 122 nM
EC50 [18]: 1810 nM
Activity [19]: 0.1%
